Measured values reported in ChEMBL document CHEMBL3997837, “Potent covalent inhibitors of bacterial urease identified by activity-reactivity profiling” (Bioorg Med Chem Lett, 2017).
Counter-ions that a name gives are not always drawn. Activity calls are given as the source filed them. No cut-off for these calls is given here.

What was measured:
[1] = Inhibition of Sporosarcina pasteurii CCM 2056 urease assessed as reduction in ammonia production using urea as substrate measured for 120 mins by phenol-hypochlorite method
[2] = Inhibition of Sporosarcina pasteurii CCM 2056 urease assessed as reduction in ammonia production by measuring steady state enzyme-inhibitor complex using urea as substrate measured for 120 mins by phenol-hypochlorite method
Sporosarcina pasteurii [3] = experiment: Reversible inhibition of Sporosarcina pasteurii CCM 2056 urease assessed as reduction in ammonia production by measuring recovery of enzyme activity at 10 times IC50 preincubated for 60 mins followed by 100-fold dilution in to PBS containing urea as substrate by Berthelot colorimetric assay relative to control; set-up: Activity: scale not given: the % may be the effect or the level left
[4] = Inhibition of Sporosarcina pasteurii CCM 2056 urease assessed as reduction in ammonia production by measuring initial state enzyme-inhibitor complex using urea as substrate measured for 120 mins by phenol-hypochlorite method
Sporosarcina pasteurii [5] = experiment: Competitive inhibition of Sporosarcina pasteurii CCM 2056 urease assessed as reduction in ammonia production preincubated with enzyme followed by addition of varying levels of urea as substrate measured for 120 mins by Lineweaver-Burk plot analysis
Sporosarcina pasteurii [6] = experiment: Time-dependent Sporosarcina pasteurii CCM 2056 urease assessed as reduction in ammonia production using urea as substrate by phenol-hypochlorite method
[7] = Glutathione reactivity in pH 7.4 PBS measured after 6 to 36 hrs in presence of 1.375 mmol GSH by DTNB reagent based spectrophotometric method
In short: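 Glutathione served as a model reactive-thiol compound. Unreacted GSH was quantified spectrophotometrically by a modified Ellman method, and reaction progress was followed over time up to 36 h.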

Proteus mirabilis = experiment: Inhibition of Proteus mirabilis 543 urease at pH 5.5 assessed as reduction in ammonia production using urea as substrate followed by substrate addition by NaOH-hypochlorite method; conditions: TDE = time-dependent effect
[8] = Inhibition of Proteus mirabilis 543 urease at pH 5.5 assessed as reduction in ammonia production using urea as substrate preincubated for 120 mins followed by substrate addition measured after 15 mins by NaOH-hypochlorite method
In short: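 Intact Proteus mirabilis cells were preincubated with inhibitors in PBS for 2 h, then tested at pH 5.5, matching urine acidity, with 5 mM urea. IC50 was determined.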

[9] = Cytotoxicity against mouse BALB/3T3 cells assessed as inhibition of cell proliferation at 100 uM after 72 hrs by SRB assay relative to control; format: cell-based
In short: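 Mouse BALB/3T3 cells were tested by SRB assay at a single concentration of 100, with the result given as percent inhibition of proliferation.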

[10] = Inhibition of Proteus mirabilis 543 urease at pH 5.5 assessed as reduction in ammonia production using urea as substrate measured after 15 mins by NaOH-hypochlorite method
In short: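 Intact Proteus mirabilis cells were tested at pH 5.5, matching physiological urine, with 5 mM urea. Inhibitors were added without preincubation, and IC50 was determined.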

BALB/3T3 = experiment: Cytotoxicity against mouse BALB/3T3 cells assessed as reduction in cell proliferation after 72 hrs by SRB assay; format: cell-based; conditions: balb/3t3, 72 h
In short: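 Mouse BALB/3T3 fibroblasts were scored by SRB assay, with cytotoxicity given as LC50 values.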

[11] = Glutathione reactivity up to 15 mins in presence of 10 mM GSH by 1H NMR analysis

| Structure (SMILES) | Ki ([1]; read-out: Ki) [µM] | Ki ([2]; read-out: Ki) [µM] | Activity (Sporosarcina pasteurii [3]) [%] | Ki ([4]; read-out: Ki) [µM] | mode of inhibition (Sporosarcina pasteurii [5]) | TDI (Sporosarcina pasteurii [6]) | further results |
| --- | --- | --- | --- | --- | --- | --- | --- |
| CCOC(=O)/C=C/C(=O)OC(C)(C)C | 22.1 | 25.7 | 39.3 | 425 | Active | Active |  |
| COC(=O)/C=C/C1=CC(=O)CCC1 | 0.694 | 0.766 | 23.6 | 46.5 | Active | Active | K [7]: 0.0703 M⁻¹ s⁻¹; log K [7]: 0.63 |
| CC#CC(=O)OCC | 126 | 117 | 47.3 | 1270 | Active | Active |  |
| CCOC(=O)/C=C/c1ccccc1 [ETHYL CINNAMATE] |  |  |  |  |  |  | K [7]: 1.21e-05 M⁻¹ s⁻¹; log K [7]: -3.14; Ki [1]: Not Active; Ki [2]: Not Active; inhibition (Proteus mirabilis): Tde; IC50 [8]: Not Active; inhibition (Sporosarcina pasteurii [3]): inactive; Ki [4]: Not Active; inhibition at 72 h, 100 µM [9]: 29.1%; IC50 [10]: Not Active |
| O=C1C=CCCC1 | 0.766 | 0.267 | 27.2 | 22.8 | Active | Active | K [7]: 0.37 M⁻¹ s⁻¹; log K [7]: 1.35; inhibition at 72 h, 100 µM [9]: 29.8% |
| O=C1C=CCC1 | 0.291 | 0.232 | 15.3 | 11.2 | Active | Active | K [7]: 0.487 M⁻¹ s⁻¹; log K [7]: 1.5; LC50 (BALB/3T3): 86.5 µM |
| CCOC(=O)/C=C/C(=O)C(=O)OCC | 0.0928 | 0.113 | 8.9 | 32.8 | Active | Active |  |
| COC(=O)/C=C/C(=O)OC [DIMETHYL FUMARATE] | 21.3 | 21.7 | 36.8 | 311 | Active | Active | K [7]: 2.62 M⁻¹ s⁻¹; log K [7]: 2.2; LC50 (BALB/3T3): 39.7 µM; Drug metabolism [11]: Metabolite detected |
| COC(=O)/C=C(\CC(=O)OC)C(=O)OC | 5.21 |  | 31.5 |  | Active | Active |  |
| O=C(O)/C=C/C1=CC(=O)CCC1 | 17.8 | 19.5 | 38.1 | 189 | Active | Active |  |
| COC(=O)/C=C/C1=CC(=O)CC1 | 0.285 | 0.316 | 16.7 | 16.7 | Active | Active | K [7]: 0.166 M⁻¹ s⁻¹; log K [7]: 0.998; inhibition at 72 h, 100 µM [9]: 35.2% |
| CC#CC(=O)O | 109 | 97.5 | 47.4 | 1130 | Active | Active |  |
| COC(=O)C#CC(=O)OC | 0.00977 | 0.0124 | 9.2 | 0.973 | Active | Active | K [7]: 6.47 M⁻¹ s⁻¹; log K [7]: 2.59; LC50 (BALB/3T3): 29.8 µM; Drug metabolism [11]: Metabolite detected |
| CCOC(=O)/C=C/C(=O)OCC | 11.1 | 12 | 34.3 | 21.7 | Active | Active |  |
| O=C(O)/C=C/c1ccc([N+](=O)[O-])cc1 | 11.9 | 15.7 | 35.8 | 323 | Active | Active |  |
| C#CC(=O)OC | 46 | 50.5 | 41.5 | 804 | Active | Active |  |
| COC(=O)/C=C\C(=O)OC [DIMETHYL MALEATE] |  |  |  |  |  |  | Ki [1]: Not Active; Ki [2]: Not Active; inhibition (Sporosarcina pasteurii [3]): inactive; Ki [4]: Not Active |
| N#C/C=C/C1=CC(=O)CCC1 | 0.784 | 0.931 | 27.2 | 55.1 | Active | Active |  |
| Cc1ccc(/C=C/C(=O)O)cc1 | 34.2 | 32.2 | 39.9 | 633 | Active | Active |  |

| Structure (SMILES) | Ki ([1]; read-out: Ki) [µM] | Ki ([2]; read-out: Ki) [µM] | Activity (Sporosarcina pasteurii [3]) [%] | Ki ([4]; read-out: Ki) [µM] | mode of inhibition (Sporosarcina pasteurii [5]) | TDI (Sporosarcina pasteurii [6]) | further results |
| --- | --- | --- | --- | --- | --- | --- | --- |
| CCOC(=O)C#Cc1ccccc1 | 52.3 | 47.1 | 44.7 | 814 | Active | Active |  |
| CCOC(=O)/C=C/c1ccc([N+](=O)[O-])cc1 |  |  |  |  | Active |  | Ki [1]: Not Active; Ki [2]: Not Active; inhibition (Sporosarcina pasteurii [3]): inactive; Ki [4]: Not Active |
| O=C(O)/C=C\C(=O)O [MALEIC ACID] |  |  |  |  |  |  | Ki [1]: Not Active; Ki [2]: Not Active; inhibition (Sporosarcina pasteurii [3]): inactive; Ki [4]: Not Active |
| CCOC(=O)/C=C/c1ccc(C)cc1 |  |  |  |  |  |  | Ki [1]: Not Active; Ki [2]: Not Active; inhibition (Sporosarcina pasteurii [3]): inactive; Ki [4]: Not Active |
| CCC(C)OC(=O)/C=C/C(=O)OC(C)CC (configuration not stated) | 64.2 | 59.2 | 46 | 907 | Active | Active |  |
| C=C=CC(=O)OCC | 2.52 | 2.27 | 29.1 | 162 | Active | Active |  |
| C=C=CC(=O)NCc1ccccc1 |  |  |  |  |  |  | Ki [1]: Not Active; Ki [2]: Not Active; inhibition (Sporosarcina pasteurii [3]): inactive; Ki [4]: Not Active |
| CCCCOC(=O)/C=C/C(=O)OCCCC | 53.7 | 66.7 | 45.1 | 847 | Active | Active |  |
| C#CC(=O)O [PROPIOLIC ACID] | 44.4 | 43.5 | 40.9 | 729 | Active | Active |  |
| CC(C)OC(=O)/C=C/C(=O)OC(C)C | 42.4 | 38.6 | 41.2 | 678 | Active | Active |  |
| O=C1C=C(/C=C/C(=O)c2ccccc2)CCC1 | 0.592 | 0.493 | 21.5 | 26.8 | Active | Active |  |
| CC(=O)/C=C/C1=CC(=O)CCC1 | 21.2 | 21.3 | 38.8 | 205 | Active | Active |  |
| O=C(O)C#Cc1ccccc1 | 37.1 | 40.3 | 39.2 | 584 | Active | Active |  |
| O=C(O)/C=C(\CC(=O)O)C(=O)O [ACONITIC ACID] | 6.13 |  | 33.8 |  | Active | Active |  |
| CC(=O)NO [ACETOHYDROXAMIC ACID] | 3.3 |  | 29.1 |  |  |  | IC50 ([8]; read-out: IC50): 91.4 µM; IC50 ([10]; read-out: IC50): 169 µM |
| CCOC(=O)/C=C/C(=O)c1ccccc1 | 3.96 | 1.21 | 30.2 | 29.2 | Active | Active | K [7]: 2.18 M⁻¹ s⁻¹; log K [7]: 2.12; LC50 (BALB/3T3): 24.5 µM |
| CCOC(=O)/C=C/C(=O)O [ETHYL FUMARATE] | 52.4 | 59.1 | 45.6 | 888 | Active | Active |  |
| Cc1ccc(C(=O)/C=C/C(=O)O)cc1 | 6.36 | 6.64 | 32.7 | 77.1 | Active | Active | K [7]: 0.333 M⁻¹ s⁻¹; log K [7]: 1.3; inhibition at 72 h, 100 µM [9]: 31.3% |
| CCOC(=O)C#CC(=O)OCC | 0.0102 | 0.00744 | 8.8 | 0.852 | Active | Active |  |
